# Shown are actives, neighbours in structure and some others; about 1.7% of the full set was active somewhere.
# Scp1 inh: inhibitors of human Scp-1 phosphatase | AID 493091 | Q9GZU7 | Recombinant Scp1, phosphopeptide, malachite green phosphate absorbance | inhibition, % at 20 µM | 340,000 tested, 0.88% active;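 active means inhibition above about 50% at 20 µM, limit read from the data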;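 further: plate controls were DMSO wells with enzyme for no effect and wells lacking enzyme for full effect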
#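 Material – SCP-1 phosphatase catalytic domain, residues 76-261 · Buffer or medium – Acidic Tris acetate buffer with magnesium and detergent · Also added – Phospho 17-mer peptide substrate · Compound – single 20 µM dose, 1% DMSO · Times – 45 min room-temperature reaction, 5 min colour, 30 min stabiliser · Technique – Phosphate-binding colour reagent, absorbance read at 630 nm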
# SUMO1-SIM PPI: SUMO1-SIM interaction modulation | SUMO1 binding to a labelled peptide, TR-FRET, 1 h | inhibition, % at 20 µM | 360,000 tested, 0.33% active | AID 602429; in the data active means inhibition above about 37%
# STEP block: STEP (human) phosphatase inhibition; P54829; recombinant STEP, OMFP fluorogenic substrate, fluorescence; inhibition, % at 20 µM; 360,000 tested, 0.25% active; AID 588621;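 active means inhibition at 20 µM, scaled per plate between control wells, above about 37%, limit read from the data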;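 further: 0% = DMSO with enzyme and substrate and 100% = substrate only without enzyme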
#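 Material: STEP (striatal-enriched tyrosine phosphatase) enzyme, cell-free; Compound dosing: 20 µM single dose in 1% DMSO; Technique: fluorescence read at 480 nm ex / 540 nm em; Times: reaction 20 min, ambient temperature; Medium: 50 mM Bis-Tris pH 6.0 with 2.5 mM DTT and 0.005% Tween 20; Also added: OMFP at 25 µM.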
# LMPTP inh: blocks human LMPTP phosphatase | P24666 | recombinant LMPTP-A, OMFP fluorogenic substrate, fluorescence intensity | inhibition, % at 20 µM | 360,000 tested, 0.22% active | AID 651560;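 active means compounds that cut the enzyme signal by at least half of the control window in the single-dose screen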;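 further: plate controls were DMSO wells with enzyme plus substrate for no effect and substrate without enzyme for full effect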
#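 Test system – LMPTP-A enzyme · Amount – LMPTP-A at 0.625 nM final in the reaction · Buffer or medium – Bis-Tris pH 6.0, DTT, detergent · Reagent – OMFP 400 µM · Doses – single 20 µM dose · Schedule – reaction 50 min, room temperature, dark · Detection – fluorescence intensity of OMFP turnover product · Evaluation – percent inhibition versus substrate-only and uninhibited controls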
# DSG3 Ab inh: blocks pemphigus antibody binding to human desmoglein-3; AID 588358; DSG3-coupled beads, scFv-anti-DSG3-GFP binding, flow cytometry; stronger effect = lower value; binding (percent of control), % at 10 µM; 310,000 tested, 0.48% active; P32926;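 active means binding more than 3 SD below its plate's average and above zero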;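 further: hits lower antibody fragment binding to DSG3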
# Target sequence (P32926 whole entry, looked up, the tested form may be a part): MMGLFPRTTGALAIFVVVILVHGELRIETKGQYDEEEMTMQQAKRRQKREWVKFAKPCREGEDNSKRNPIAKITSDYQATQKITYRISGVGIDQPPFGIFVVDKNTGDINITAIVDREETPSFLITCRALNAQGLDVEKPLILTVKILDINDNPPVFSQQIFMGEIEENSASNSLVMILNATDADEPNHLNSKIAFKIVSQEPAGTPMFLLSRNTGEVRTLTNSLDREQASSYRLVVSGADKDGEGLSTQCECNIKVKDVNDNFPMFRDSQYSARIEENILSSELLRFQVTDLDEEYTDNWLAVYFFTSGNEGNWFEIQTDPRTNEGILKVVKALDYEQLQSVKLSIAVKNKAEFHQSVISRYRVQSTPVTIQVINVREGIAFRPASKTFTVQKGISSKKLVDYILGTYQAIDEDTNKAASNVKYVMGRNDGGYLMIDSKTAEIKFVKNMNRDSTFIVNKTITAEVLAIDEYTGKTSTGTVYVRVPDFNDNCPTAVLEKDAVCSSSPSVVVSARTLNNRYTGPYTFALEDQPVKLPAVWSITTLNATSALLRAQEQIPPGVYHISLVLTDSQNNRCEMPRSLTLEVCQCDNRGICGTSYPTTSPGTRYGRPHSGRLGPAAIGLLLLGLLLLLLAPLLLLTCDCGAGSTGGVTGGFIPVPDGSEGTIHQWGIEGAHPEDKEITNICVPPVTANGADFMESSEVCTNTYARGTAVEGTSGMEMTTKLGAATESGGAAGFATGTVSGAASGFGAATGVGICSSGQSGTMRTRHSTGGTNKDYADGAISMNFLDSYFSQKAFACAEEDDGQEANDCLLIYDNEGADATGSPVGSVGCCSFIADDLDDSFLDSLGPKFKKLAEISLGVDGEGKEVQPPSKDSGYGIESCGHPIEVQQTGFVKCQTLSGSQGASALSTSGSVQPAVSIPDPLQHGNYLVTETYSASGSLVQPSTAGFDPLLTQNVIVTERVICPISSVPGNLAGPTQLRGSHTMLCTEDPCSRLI
# Scp-1 conf: Scp-1 (human) inhibition, single-dose confirmed; shares compounds with Scp1 inh; recombinant SCP-1 catalytic domain, phosphate release, malachite green absorbance; inhibition, % at 20 µM; 2,500 tested, 61% active; AID 540281;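 further: plate controls were DMSO with enzyme for no effect and buffer wells lacking enzyme for full effect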
# Scp-1 MG ctr: colorimetric interference in Scp-1 counter-screen; shares compounds with Scp1 inh; Colorimetric interference counterscreen, malachite green absorbance 630 nm; apparent inhibition (interference), % at 20 µM; 2,500 tested, under 10 active;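 further: compounds added after enzyme reaction finished so only phosphate colour detection is probed; plate controls were DMSO wells with completed Scp-1 reaction for no effect and substrate wells lacking enzyme for full effect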
# Scp-1 Tm shift: binds human Scp-1, shifting its melting temperature. thermal shift relative to vanadate control, % at 40 µM. shares compounds with Scp1 inh. AID 540329. Recombinant SCP1, Sypro Orange thermal shift Tm. 1,500 tested, 25% active;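 active means substances whose mean melting-temperature shift, as a percentage of the reference inhibitor's shift, reaches about 5.3%, limit read from the data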;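 further: 0% = Tm of DMSO wells and 100% = Tm with sodium orthovanadate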
# An asterisk follows results filed as active; . = not tested or not shown.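 How the source made its calls, unless noted: active means inhibition of at least 30% at 20 µM; inactive means the rest.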
SMILES,Scp1 inh,SUMO1-SIM PPI,STEP block,LMPTP inh,DSG3 Ab inh,Scp-1 conf,Scp-1 MG ctr,others
CC1CCCCN1CCNC(=O)C1CC(=O)N(c2ccc(F)c(Cl)c2)C1 (stereo not given),-3,-1,3,-3,.,.,.,
O=C(NCC(=O)N(Cc1cccs1)C(C(=O)NC1CCCCC1)c1ccncc1)c1ccco1 (stereo not given),52*,-2,0,0,75,-15,-19,
Cc1ccc(NC(=O)c2noc3c2CCc2ccccc2-3)cc1,56*,-3,-1,1,96,-16,-15,
Cc1ccc(NC(=O)COC(=O)Cn2ccc(C(F)(F)F)n2)cc1Cl,1,-1,-1,1,.,.,.,
N#Cc1ccc(OC(=O)C2CCN(C3=NS(=O)(=O)c4ccccc43)CC2)cc1,-8,3,3,-1,.,.,.,
CC[N+]1(CC(O)COC2CC(C)CC(C)(C)C2)CCOCC1 (stereo not given),105*,-1,-4,-1,89,91*,-11,Scp-1 Tm shift=-10
Cc1ccc(C)c(N2CCN(C(=O)c3ccc(CSc4nc5ccncc5[nH]4)cc3)CC2)c1,56*,-2,0,28,107,-16,-4,
CC(C)(C)NC(=O)C(c1ccncc1)n1c(-c2ccc(C(F)(F)F)cc2)nc2ccccc21 (stereo not given),.,17,.,0,.,.,.,
C/C=C/C=C/C(=O)[C@@H]1[C@@H]([C@]2(C)OC(=O)C(C)=C2O)[C@H]2/C(=C(O)/C=C/C=C/C)C(=O)[C@]1(C)C(=O)C2(C)O (stereo not given in full),72*,25,5,2,.,51*,-19,Scp-1 Tm shift=11*
CCOC(=O)C(C)N1C(=O)S/C(=C\c2ccc(-c3ccccc3C(=O)O)o2)C1=O (stereo not given),52*,46*,26,6,102,53*,-12,Scp-1 Tm shift=11*
O=C(Nc1ccccc1F)NC1CCCCCCC1,-2,0,2,1,105,.,.,
CCN(CC)S(=O)(=O)c1ccc(C(=O)OCC(=O)NCc2ccco2)cc1,55*,0,2,0,104,47*,-6,Scp-1 Tm shift=-8
COc1cc(/C=C/c2[nH]c(=O)[nH]c(=O)c2[N+](=O)[O-])ccc1OCCC(C)C,63*,15,-1,2,102,71*,-10,Scp-1 Tm shift=2
O=C(CSC1=NCCN1)NC(c1ccccc1)c1ccccc1,-5,2,-3,-1,101,.,.,
Cc1ccc(CNC(=O)CNS(=O)(=O)c2ccc3nc(C)sc3c2)cc1,-6,1,0,0,100,.,.,
O=C(NCc1ccccc1)c1ccc2nccnc2c1,-10,-25,-1,-1,96,.,.,
Cc1cc(Cl)ccc1C(=O)C1CCCN(C(=O)c2cccc(N3CCCC3=O)c2)C1 (stereo not given),-9,7,3,0,97,.,.,
COc1ccc(CN(CC(=O)NC2CCCC2)C(=O)CCC(=O)Nc2nc(C)cs2)cc1,-4,-1,-3,-3,.,.,.,
C[N+]1=C2CCCCCN2C(O)(c2ccccc2)C1 (stereo not given),96*,1,-3,-2,83,94*,-10,Scp-1 Tm shift=-11
COCc1cc(=O)[nH]c(Nc2nc3ccccc3o2)n1,-5,6,1,1,.,.,.,
Cc1nnc2ccc(-c3ccc(NC(=O)c4ccco4)cc3)nn12,89*,52*,1,7,89,18,-12,
O=C(N/N=C/c1ccc(OCCCF)cc1)c1ccc(C(F)(F)F)cc1,93*,2,25,30,105,64*,-19,Scp-1 Tm shift=-13
COc1ccc(Br)cc1C(=O)Nc1cccc(-c2nnc(-c3ccco3)o2)c1,98*,18,33,32,86,72*,-11,Scp-1 Tm shift=2
O=C(/C=C/c1ccc(Cl)cc1)NCc1cccs1,-3,-8,-4,-2,99,.,.,
CCOC(=O)C1=C(C)N(c2ccc(C)c(C)c2)C(=O)/C1=C\c1ccco1,-15,-4,2,3,100,.,.,
SMILES,Scp1 inh,SUMO1-SIM PPI,STEP block,LMPTP inh,DSG3 Ab inh,Scp-1 conf,Scp-1 MG ctr,others
O=C(CCc1nnc2ccc(NCc3ccco3)nn12)Nc1ccccn1,59*,14,3,-1,98,52*,-15,Scp-1 Tm shift=1
Cc1cccc(NC(=S)N(C)C)c1C,-11,-3,-3,-1,98,.,.,
CCNC(=O)C1(C)CCN(C(=O)c2ccc3c(c2)CCO3)C1 (stereo not given),.,-7,-1,0,.,.,.,
COc1ccc(C2=NC(=O)/C(=C\c3cc(OC)c(OC)c(OC)c3)O2)cc1,-7,2,-1,0,99,.,.,
O=C(Nc1cccc2nsnc12)c1ccc2c(c1)OCCO2,70*,-20,2,0,97,-16,-16,
NC(=O)c1c(NC(=O)CSc2nnc(-c3ccco3)n2-c2ccccc2)sc2c1CCC2,76*,16,5,21,.,75*,-4,Scp-1 Tm shift=1
CS(=O)(=O)Nc1cccc(C2=NN(C(=O)c3ccccc3Cl)C(c3ccccc3O)C2)c1 (stereo not given),-7,-3,-5,0,101,.,.,
NC(=O)c1ccsc1NC(=O)COC(=O)/C=C/c1ccc([N+](=O)[O-])cc1,71*,14,7,64*,83,59*,-6,Scp-1 Tm shift=4
O=C(Oc1cccc(NC(=O)c2ccco2)c1)c1ccc(Br)c(S(=O)(=O)N2CCCCC2)c1,-16,-2,2,3,.,.,.,
COC(=O)c1sccc1NC(=O)Cn1nnc(-c2ccccc2C)n1,-12,0,0,-1,119,.,.,
O=C(CCc1nc2ccccc2c(=O)[nH]1)NCc1ccco1,4,-3,0,0,96,.,.,
O=C(Nc1ccccc1O)c1ccc2c(c1)C(=O)N(Cc1ccco1)C2=O,68*,-4,6,17,.,59*,-14,Scp-1 Tm shift=4
O=C(COC(=O)C1CC2C=CC1C2)NCc1ccco1 (stereo not given),71*,2,4,4,118,70*,-5,Scp-1 Tm shift=-3
C=CCNC(=O)c1ccc2c(c1)N(CC)C(=O)c1ccccc1S2,-5,1,-5,-2,100,.,.,
C[C@H](CO)N1C[C@H](C)[C@@H](CN(C)C(=O)Nc2ccccc2)Oc2ccc(NC(=O)Nc3ccccc3)cc2C1=O,71*,5,-1,0,98,15,-11,
COc1cc(/C=N/N(C)C2=NS(=O)(=O)c3ccccc32)cc(OC)c1OC,-4,16,0,1,102,.,.,
CC(C)(C)OC(=O)N1O[C@H]2CC1[C@@H]1[C@@H]2N=NN1CCc1ccncc1,4,2,-2,-1,88,.,.,

# Compound activity as filed in PubChem BioAssay.
